Test results reported in ChEMBL document CHEMBL1122744, “2-Chloroethyl (methylsulfonyl)methanesulfonate and related (methylsulfonyl)methanesulfonates. Antineoplastic activity in vivo” (J Med Chem, 1984).

Key:
Mus musculus [1] = assay: Mortality by day 5 expressed as number of mice died to the total treated at dose 6 mg/kg in exp2; 0/6; type: ADME, organism-based; parameters: dose 6 mg/kg; conditions: in vivo
Mus musculus [2] = assay: Median survival time of the untreated control groups, in which there are no 30-day survivors at dose 6 mg/kg in exp1; type: functional
Mus musculus [3] = assay: Mortality by day 5 expressed as number of mice died to the total treated at dose 25 mg/kg in exp1; 0/6; type: ADME, organism-based; parameters: dose 25 mg/kg; conditions: in vivo
Mus musculus [4] = assay: Median survival time of the treated control groups, in which there are no 30-day survivors at dose 12 mg/kg in exp1; type: functional
[5] = Ratio of median survival times for non-survivors at dose 12 mg/kg in exp1; type: functional
Summary of the method: (§1)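 Mice were inoculated ip with 10^6 P388 leukemia cells on day 0. Groups of six (occasionally five) were dosed ip qd on days 1–5 with fresh suspensions; 30 mice served as untreated controls. Deaths were recorded daily up to day 60. T/C% compares the median survival of treated non-survivors (<60 days) with the control median. Medians used grouped data when there were no 30-day survivors, otherwise ungrouped data. t = toxic.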

Mus musculus [6] = assay: Median survival time of the untreated control groups, in which there are no 30-day survivors at dose 12 mg/kg in exp1; type: functional
Mus musculus [7] = assay: Change in weight by day 5, obtained by subtracting treated groups of animals minus control groups of animals at dose 6 mg/kg in exp1.; type: functional
Summary of the method: (§2)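 Mice were inoculated ip with 10^6 P388 leukemia cells on day 0, when treated and control mice weighed 19–22 g. Treatment was given ip once daily on days 1–5, within about 5 min of preparing the solution or suspension. Groups of six (occasionally five) were treated, with 30 untreated inoculated mice as controls. The day-5 weight change is the mean treated change minus the mean control change.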

Mus musculus [8] = assay: Mortality by day 5 expressed as number of mice died to the total treated at dose 12 mg/kg in exp1; 0/6; type: ADME, organism-based; parameters: dose 12 mg/kg; conditions: in vivo
Mus musculus [9] = assay: Mortality by day 5 expressed as number of mice died to the total treated at dose 12 mg/kg in exp2; 1/6; type: ADME, organism-based; parameters: dose 12 mg/kg; conditions: in vivo
[10] = Ratio of median survival times for non-survivors at dose 12 mg/kg in exp2; type: functional; summary of the method: as §1
Mus musculus [11] = assay: Change in weight by day 5, obtained by subtracting treated groups of animals minus control groups of animals at dose 12 mg/kg in exp1; type: functional; summary of the method: as §2
Mus musculus [12] = assay: Mortality by day 5 expressed as number of mice died to the total treated at dose 6 mg/kg in exp1; 0/5; type: ADME, organism-based; parameters: dose 6 mg/kg; conditions: in vivo
Mus musculus [13] = assay: Change in weight by day 5, obtained by subtracting treated groups of animals minus control groups of animals at dose 12 mg/kg in exp2; type: functional; summary of the method: as §2
Mus musculus [14] = assay: Median survival time of the untreated control groups, in which there are no 30-day survivors at dose 25 mg/kg in exp1; type: functional
Mus musculus [15] = assay: Median survival time of the treated control groups, in which there are no 30-day survivors at dose 6 mg/kg in exp1; type: functional
Mus musculus [16] = assay: Mortality by day 5 expressed as number of mice died to the total treated at dose 25 mg/kg in exp2; 4/6; type: ADME, organism-based; parameters: dose 25 mg/kg; conditions: in vivo
[17] = Median survival time of the untreated control groups, in which there are no 30-day survivors at dose 12 mg/kg in exp2; type: functional
Mus musculus [18] = assay: Median survival time of the treated control groups, in which there are no 30-day survivors at dose 12 mg/kg in exp2; type: functional
[19] = Ratio of median survival times for non-survivors at dose 25 mg/kg in exp1; t= toxic; type: ADME, organism-based; parameters: dose 25 mg/kg; conditions: in vivo
Mus musculus [20] = assay: Mortality by day 5 expressed as number of mice died to the total treated at dose 25 mg/kg in exp1; 6/6; type: ADME, organism-based; parameters: dose 25 mg/kg; conditions: in vivo
[21] = Ratio of median survival times for non-survivors at dose 6 mg/kg in exp1; type: functional
Mus musculus [22] = assay: Median survival time of the untreated control groups, in which there are no 30-day survivors at dose 6 mg/kg in exp2; type: functional
Mus musculus [23] = assay: Change in weight by day 5, obtained by subtracting treated groups of animals minus control groups of animals at dose 25 mg/kg in exp2; type: functional; summary of the method: as §2
[24] = Ratio of median survival times for non-survivors at dose 6 mg/kg in exp2; type: functional
[25] = Ratio of median survival times for non-survivors at dose 25 mg/kg in exp2; t= toxic; type: ADME, organism-based; parameters: dose 25 mg/kg; conditions: in vivo
Mus musculus [26] = assay: Median survival time of the treated control groups, in which there are no 30-day survivors at dose 6 mg/kg in exp2; type: functional
Mus musculus [27] = assay: Change in weight by day 5, obtained by subtracting treated groups of animals minus control groups of animals at dose 6 mg/kg in exp2; type: functional
Summary of the method: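 Mice were inoculated ip with 10^6 P388 leukemia cells on day 0 and weighed 19–22 g that day. Compound was given ip once daily on days 1–5, within about 5 min of preparing the solution or suspension, to groups of six (occasionally five). Thirty inoculated untreated mice served as controls. The value is the average weight change of treated mice minus that of controls on day 5.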

Mus musculus [28] = assay: Median survival time of the untreated control groups, in which there are no 30-day survivors at dose 25 mg/kg in exp2; type: functional

COS(=O)(=O)CS(C)(=O)=O
Mortality (Mus musculus [1]): 0 | Median survival time (Mus musculus [2]): 10.7 | Mortality (Mus musculus [3]): 0 | Median survival time (Mus musculus [4]): 14 | Ratio [5]: 130 | Median survival time (Mus musculus [6]): 10.7 | Change in weight (Mus musculus [7]): 0 | Mortality (Mus musculus [8]): 0 | Mortality (Mus musculus [9]): 1 | Ratio [10]: 128 | Change in weight (Mus musculus [11]): -4.1 | Mortality (Mus musculus [12]): 0 | Change in weight (Mus musculus [13]): -2.8 | Median survival time (Mus musculus [14]): 10.7 | Median survival time (Mus musculus [15]): 14.5 | Mortality (Mus musculus [16]): 4 | Median survival time [17]: 10.7 | Median survival time (Mus musculus [18]): 13.7 | Ratio [19]: Toxic | Mortality (Mus musculus [20]): 6 | Ratio [21]: 135 | Median survival time (Mus musculus [22]): 10.7 | Change in weight (Mus musculus [23]): -2.8 | Ratio [24]: 125 | Ratio [25]: Toxic | Median survival time (Mus musculus [26]): 13.4 | Change in weight (Mus musculus [27]): -0.8 | Median survival time (Mus musculus [28]): 10.7
